Experiments:
[1] = system: Hepatitis C virus; experiment: Antiviral activity against Hepatitis C virus containing NS3/4a ps41 sequence by transient cell-base protease activity; assay type: functional, organism-based, Hepacivirus hominis
Procedure, shortened: (§1)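 Transient cell-based phenotype assay of protease activity, using NS3/4A sequences cloned from plasma of HCV-infected patients. EC50s were determined.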

[2] = system: Hepatitis C virus; experiment: Antiviral activity against Hepatitis C virus genotype 2a infected in […] cell by cell-based HCV replicon assay in presence of 10% fetal bovine serum; assay type: functional, organism-based, Hepacivirus hominis
[3] = system: Hepatitis C virus; experiment: Antiviral activity against Hepatitis C virus containing NS3/4a ps31 sequence by transient cell-base protease activity; assay type: functional, organism-based, Hepacivirus hominis; procedure, shortened: as §1
[4] = Cmax in dog at 5 mg/kg, po by LC/MS/MS analysis; assay type: ADME, organism-based, Canis lupus familiaris; set-up: dose 5 mg/kg, route oral; conditions: in vivo
Procedure, shortened: (§2)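 Dosed orally as a solution in polyethylene glycol 400 (2.0 ml/kg), with n = 3. EDTA plasma was centrifuged off and held at −70°C. Drug levels were determined by LC/MS/MS following protein precipitation.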

[5] = AUC (0-24 hrs) in rat at 2 mg/kg, iv by LC/MS/MS analysis; assay type: ADME, organism-based; set-up: time < 24 hr, dose 2 mg/kg, route intravenous; conditions: plasma
Procedure, shortened: (§3)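 Fasted animals received an intravenous bolus in DMSO at 1.0 ml/kg (rat), 0.1 ml/kg (dog) or 0.1 ml/kg (rhesus), with n = 3. Blood was drawn into EDTA tubes, and plasma was separated by centrifugation and stored at −70°C. Drug was quantified by LC/MS/MS after protein precipitation.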

[6] = Plasma clearance in rat at 2 mg/kg, iv by LC/MS/MS analysis; assay type: ADME, organism-based; set-up: dose 2 mg/kg, route intravenous
Procedure, shortened: (§4)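 Fasted animals received an IV bolus in DMSO at 1.0 ml/kg for rats and 0.1 ml/kg for dogs and rhesus monkeys, at 2 mg/kg; n = 3 per species. Blood was drawn into EDTA tubes at set times, and plasma was separated by centrifugation and stored at −70°C. Drug was quantified by LC/MS/MS after protein precipitation.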

[7] = system: Hepatitis C virus; experiment: Antiviral activity against Hepatitis C virus containing NS3/4a ps33 sequence by transient cell-base protease activity; assay type: functional, organism-based, Hepacivirus hominis; procedure, shortened: as §1
[8] = Volume of distribution in dog at 2 mg/kg, iv by LC/MS/MS analysis; assay type: ADME, organism-based, Canis lupus familiaris; set-up: dose 2 mg/kg, route intravenous; conditions: in vivo; procedure, shortened: as §4
[9] = Cytotoxicity against […] cells; assay type: cell-based; conditions: HB1
[10] = system: Hepatitis C virus; experiment: Antiviral activity against Hepatitis C virus containing NS3/4a ps38 sequence by transient cell-base protease activity; assay type: functional, organism-based, Hepacivirus hominis; procedure, shortened: as §1
[11] = system: Hepatitis C virus; experiment: Antiviral activity against Hepatitis C virus genotype 1b infected in […] cell by cell-based HCV replicon assay in presence of 10% fetal bovine serum; assay type: functional, organism-based, Hepacivirus hominis
Procedure, shortened: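 Stable genotype 1b (con1) replicon cell line HB1, assayed in medium with 10% fetal bovine serum.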

[12] = Metabolic stability in dog liver assessed as drug level at 5 mg/kg, po after 24 hrs by LC/MS/MS analysis; assay type: ADME, organism-based, Canis lupus familiaris; set-up: dose 5 mg/kg, route oral; conditions: read-out: Drug uptake
Procedure, shortened: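 Single oral dose in polyethylene glycol 400 (2.0 ml/kg). A liver biopsy (~200 μl) was taken under sedation and homogenized in 4 volumes of deionized water. Drug was quantified by LC/MS/MS after protein precipitation.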

[13] = system: Hepatitis C virus; experiment: Antiviral activity against Hepatitis C virus containing NS3/4a ps36 sequence by transient cell-base protease activity; assay type: functional, organism-based, Hepacivirus hominis; procedure, shortened: as §1
[14] = Cmax in Chimpanzee at 10 mg/kg, po by LC/MS/MS analysis; assay type: ADME, organism-based, Pan troglodytes; set-up: dose 10 mg/kg, route oral; conditions: in vivo
Procedure, shortened: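 Two HCV-uninfected chimpanzees (about 57 and 52 kg) drank the dose voluntarily in a chocolate milk vehicle (0.67 ml/kg). EDTA plasma was stored at −70°C and quantified by LC/MS/MS after protein precipitation.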

[15] = Inhibition of human Chymotrypsin
[16] = system: Hepatitis C virus; experiment: Antiviral activity against Hepatitis C virus containing NS3/F43S protease mutant activity by TaqMan-based assay; assay type: functional, organism-based, Hepacivirus hominis
[17] = biological target: T1, Cathepsin K (Homo sapiens, UniProt P43235); experiment: Inhibition of human Cathepsin K
T1 sequence (P43235 whole entry): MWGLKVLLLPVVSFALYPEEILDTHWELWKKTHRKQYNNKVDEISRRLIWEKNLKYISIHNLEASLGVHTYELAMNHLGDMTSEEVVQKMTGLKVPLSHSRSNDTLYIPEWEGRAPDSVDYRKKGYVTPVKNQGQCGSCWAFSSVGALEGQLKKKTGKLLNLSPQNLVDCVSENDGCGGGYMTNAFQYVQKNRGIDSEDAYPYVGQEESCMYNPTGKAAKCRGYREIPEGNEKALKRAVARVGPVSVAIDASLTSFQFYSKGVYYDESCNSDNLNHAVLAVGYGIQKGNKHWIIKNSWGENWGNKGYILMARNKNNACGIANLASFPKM

[18] = AUC (0-24 hrs) in rhesus monkey at 2 mg/kg, iv by LC/MS/MS analysis; assay type: ADME, organism-based, Macaca mulatta; set-up: time < 24 hr, dose 2 mg/kg, route intravenous; conditions: plasma; procedure, shortened: as §3
[19] = biological target: T2, Chymase (Homo sapiens, UniProt P23946); experiment: Inhibition of human Chymase
T2 sequence (P23946 whole entry): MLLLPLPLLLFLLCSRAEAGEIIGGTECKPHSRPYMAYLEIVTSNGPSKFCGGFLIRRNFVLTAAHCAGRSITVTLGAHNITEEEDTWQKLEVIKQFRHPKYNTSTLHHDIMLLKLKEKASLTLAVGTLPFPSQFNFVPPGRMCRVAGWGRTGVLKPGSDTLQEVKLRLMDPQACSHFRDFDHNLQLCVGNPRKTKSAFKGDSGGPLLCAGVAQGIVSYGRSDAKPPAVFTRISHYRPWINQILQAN

[20] = system: Hepatitis C virus; experiment: Antiviral activity against Hepatitis C virus containing NS3/4a ps32 sequence by transient cell-base protease activity; assay type: functional, organism-based, Hepacivirus hominis; procedure, shortened: as §1
[21] = system: Hepatitis C virus; experiment: Antiviral activity against Hepatitis C virus containing NS3/Q41R protease mutant activity by TaqMan-based assay; assay type: functional, organism-based, Hepacivirus hominis
[22] = Inhibition of Hepatitis C virus genotype 2b NS3/4A protease activity; set-up: species or system Hepatitis C virus subtype 2b
Procedure, shortened: (§5)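 Recombinant NS3/4A protease was expressed in and purified from E. coli. Inhibition was measured by a time-resolved, internally quenched fluorescence assay at low enzyme concentration. Kis were reported.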

[23] = system: Hepatitis C virus; experiment: Inhibition of Hepatitis C virus genotype 1b NS3/4A protease activity; set-up: species or system Hepatitis C virus subtype 1b; procedure, shortened: as §5
[24] = system: Hepatitis C virus; experiment: Antiviral activity against Hepatitis C virus containing NS3/4a ps37 sequence by transient cell-base protease activity; assay type: functional, organism-based, Hepacivirus hominis; procedure, shortened: as §1
[25] = biological target: T3, Cathepsin F (Homo sapiens, UniProt Q9UBX1); experiment: Inhibition of human Cathepsin F
T3 sequence (Q9UBX1 whole entry): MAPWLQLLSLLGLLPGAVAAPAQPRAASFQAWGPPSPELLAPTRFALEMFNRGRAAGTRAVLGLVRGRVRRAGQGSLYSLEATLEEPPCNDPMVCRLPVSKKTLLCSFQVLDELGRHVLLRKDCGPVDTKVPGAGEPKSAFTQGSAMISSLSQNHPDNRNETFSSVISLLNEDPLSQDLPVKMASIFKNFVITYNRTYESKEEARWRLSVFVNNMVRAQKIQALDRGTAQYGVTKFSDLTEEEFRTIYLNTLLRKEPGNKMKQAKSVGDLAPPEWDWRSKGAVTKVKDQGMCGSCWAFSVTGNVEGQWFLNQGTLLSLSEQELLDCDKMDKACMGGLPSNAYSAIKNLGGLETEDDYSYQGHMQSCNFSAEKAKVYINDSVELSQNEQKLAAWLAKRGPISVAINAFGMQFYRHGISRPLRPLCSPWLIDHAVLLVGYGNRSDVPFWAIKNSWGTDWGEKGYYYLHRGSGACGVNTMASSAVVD

[26] = AUC (0-24 hrs) in rhesus monkey at 5 mg/kg, po by LC/MS/MS analysis; assay type: ADME, organism-based, Macaca mulatta; set-up: time < 24 hr, dose 5 mg/kg, route oral; conditions: plasma; procedure, shortened: as §2

For `CC[C@@H]1C[C@]1(NC(=O)[C@@H]1C[C@@H]2CN1C(=O)[C@H](C(C)(C)C)NC(=O)OCC(C)(C)CCCCc1cccc3c1CN(C3)C(=O)O2)C(=O)NS(=O)(=O)C1CC1` [VANIPREVIR], the EC50 [1] was 19 nM, the EC50 [2] was 15 nM and the EC50 [3] was 3.4 nM. It also gave a Cmax [4] of 500 nM, an AUC(0-t) at 24 h [5] of 0.6 µM·h and a clearance [6] of 74 mL/min/kg. The EC50 [7] was 9.5 nM, the Vd [8] was 0.3 L/kg and the EC50 [9] was over 50000 nM. For the same compound, the EC50 [10] was 6 nM, the EC50 [11] was 5 nM and the concentration at 24 h [12] was 600 nM. It also gave an EC50 [13] of 4.9 nM, a Cmax [14] of 900 nM and an IC50 [15] of 520 nM. For the same compound, the EC50 [16] was 7.8 nM, the IC50 [17] was over 10000 nM and the AUC(0-t) at 24 h [18] was 2.5 µM·h. For the same compound, the IC50 [19] was over 10000 nM, the EC50 [20] was 3.8 nM and the EC50 [21] was 5.2 nM. It also gave a Ki [22] of 1.4 nM, a Ki [23] of 0.06 nM and an EC50 [24] of 6.5 nM. It also gave an IC50 [25] of over 10000 nM and an AUC(0-t) at 24 h [26] of 0.05 µM·h.

From ChEMBL document CHEMBL1240347, “MK-7009, a potent and selective inhibitor of hepatitis C virus NS3/4A protease” (Antimicrob Agents Chemother, 2010)
